“And” between values parts separate entries of the source, which are not always exact repeats. Identical values can stand only once. Like-named read-outs stand apart in the source and are kept apart here.
Tests used:
[1] = test system: Japanese patients with pulmonary arterial hypertension; experiment: 6-minute walking distance and Borg Dyspnea Score; format: in vivo, human
How it was run: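 Single-arm, open-label study: test compound nebulised at 6 µg/breath from a 0.6 mg/mL solution, started at 3 breaths (18 µg)/session four times daily. Peak 6MWD taken 10–60 min after inhalation, trough 6MWD at least 4 h post-inhalation. Borg score was a secondary endpoint. Change from baseline; significance taken as a two-sided 95% CI excluding 0.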

[2] = test system: Japanese patients with pulmonary arterial hypertension; experiment: Time to clinical worsening; format: in vivo, human
How it was run: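 Clinical worsening was defined as death, transplantation, hospitalisation for worsening PAH, or start of additional PAH-specific therapy. Followed during the 12-week main and 40-week long-term periods of open-label nebulised test compound (6 µg/breath, starting 3 breaths/session four times daily), in addition to background ERA and/or PDE5 inhibitor/sGC stimulator.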

[3] = Plasma pharmacokinetics in Japanese PAH patients; format: in vivo, human
[4] = 54 μg inhaled, non-Japanese PAH patients; cited from earlier work
[5] = Plasma pharmacokinetics in Japanese healthy adults, single inhalation; format: in vivo, human; settings: 18 and 36 μg inhaled
[6] = test system: Japanese patients with pulmonary arterial hypertension; experiment: NT-proBNP levels; format: in vivo, human
How it was run: (§1)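 Multicentre, non-randomised, single-arm study: 12-week main period plus 40-week extension. Nebulised test compound given as 0.6 mg/mL at 6 µg/breath, starting 3 breaths (18 µg)/session four times daily. Patients 18–75 y with PAH; stable background ERA/PDE5 inhibitor/sGC stimulator allowed; no other prostacyclin-pathway drugs. Secondary endpoints reported as change from baseline.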

[7] = test system: Japanese patients with pulmonary arterial hypertension; experiment: Safety: adverse events and safety parameters over 52 weeks; format: in vivo, human
How it was run: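 Over the 52 weeks of nebulised test compound (6 µg/breath, starting 3 breaths four times daily), AEs were coded by MedDRA v24.0 preferred term. Monitoring covered clinical laboratory tests, blood pressure, pulse, SpO2, ECG, chest X-ray, pulmonary function, arterial blood gas and body weight. Safety set: patients who received at least one dose.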

[8] = test system: Japanese patients with pulmonary arterial hypertension; experiment: WHO functional class; format: in vivo, human
How it was run: as §1

[9] = test system: Japanese patients with pulmonary arterial hypertension; experiment: Hemodynamic measurements by right heart catheterization; format: in vivo, human
How it was run: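 RHC at baseline and Week 12, pre-inhalation and 15 and 30 min after inhaling test compound (6 µg/breath, starting 3 breaths four times daily). CO by thermodilution or indirect Fick per site, with the same method per patient. PVR = (mPAP−PAWP)/CO; PVRI = (mPAP−PAWP)/cardiac index (CO/BSA). Lower of 15/30-min PVRI taken as Week-12 "best". Significance: 95% CI of mean change excluding 0.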

[10] = test system: Japanese patients with pulmonary arterial hypertension; experiment: Quality of life, Minnesota Living with Heart Failure questionnaire; format: in vivo, human
How it was run: as §1

[11] = test system: Japanese patients with pulmonary arterial hypertension; settings: baseline to week 16, study of selexipag in Japan; cited from earlier work
[12] = human, plasma, inhaled or intranasal, 54 ug
[13] = over 52 weeks, n = 17, listed as treprostinil
[14] = Week 12, 15 min post-inhalation, n = 17
[15] = Week 12, 30 min post-inhalation, n = 17
[16] = Week 12, post-inhalation best, n = 17
[17] = Week 12, pre-inhalation (trough treprostinil level), n = 17
[18] = Week 12, pre-inhalation, n = 17

## CCCCC[C@H](O)CC[C@@H]1[C@H]2Cc3cccc(OCC(=O)O)c3C[C@H]2C[C@H]1O [inhaled treprostinil, Treprostinil]
[1]; Week 12
  Mean change from baseline in trough 6MWD: +17.8 ± 35.5 m
[1]; Weeks 6, 12, and 52
  Change from baseline in Borg Dyspnea Score: No significant changes
[2]; long-term treatment period, patients who had been receiving an ERA
  Add-on therapy with a PDE5 inhibitor/sGC stimulator: two patients
[2]; main treatment period (12 weeks)
  Needed additional PAH-specific therapy: no patient
[2]; throughout the 52 weeks
  Death, transplantation, or hospitalization due to worsening PAH: no patient
[3]; [12]
  MRT: 55.8 ± 10.2 min
  Vd/F: 76.7 ± 52.2 L
  k el: 0.000272 s⁻¹
[3]; nine breaths (54 μg) four times daily
  Time detectable in the plasma after inhalation: approximately 4 h
[4]
  Geometric mean C max: 1.02 ng/mL
[5]
  Mean C max, Japanese vs non-Japanese healthy adults: 1.2 fold
[6]; Week 6
  Mean change from baseline in NT-proBNP level: -34.6 ± 100.0 pg/mL
[6]; Week 12
  Mean change from baseline in NT-proBNP level: -35.5 ± 165.5 pg/mL
[6]; Week 52
  Mean change from baseline in NT-proBNP level: -77.1 ± 194.1 pg/mL
[7]; 52-week period
  AE related to treprostinil: cough: 47.1%
  AE related to treprostinil: headache: 58.8%
  AE related to treprostinil: hot flush: 23.5%
  AE related to treprostinil: throat irritation: 29.4%
[7]; all AEs, 52-week period
  Intensity of AEs: mild‐moderate intensity
[7]; four times daily in Japanese patients with PAH
  Tolerability: well tolerated
[7]; over 52 weeks, n = 17
  AE related to treprostinil: Blood pressure decreased: 2 (11.8) n (%)
  AE related to treprostinil: Diarrhoea: 2 (11.8) n (%)
  AE related to treprostinil: Dizziness: 2 (11.8) n (%)
  AE related to treprostinil: Head discomfort: 3 (17.6) n (%)
  AE related to treprostinil: Hot flush: 4 (23.5) n (%)
  AE related to treprostinil: Nausea: 3 (17.6) n (%)
  AE related to treprostinil: Oropharyngeal discomfort: 3 (17.6) n (%)
  AE related to treprostinil: Oropharyngeal pain: 2 (11.8) n (%)
  AE related to treprostinil: Pyrexia: 2 (11.8) n (%)
  AE related to treprostinil: cough: 8 (47.1) n (%)
  AE related to treprostinil: headache: 10 (58.8) n (%)
  AE related to treprostinil: throat irritation: 5 (29.4) n (%)
  Deaths: no deaths
[7]; [13]
  Deaths: 0 n (%)
  Total patients with at least one AE: 17 n (%) and 17 (100.0) n (%)
  Total patients with at least one AE related to treprostinil: 17 n (%) and 17 (100.0) n (%)
[8]; Week 12
  WHO functional class improved: four
[8]; Week 12 (n = 17)
  WHO functional class I: 1 (5.9) n (%)
  WHO functional class II: 13 (76.5) n (%)
  WHO functional class III: 3 (17.6) n (%)
[8]; Week 52 (n = 16)
  WHO functional class I: 2 (12.5) n (%)
  WHO functional class II: 12 (75.0) n (%)
  WHO functional class III: 2 (12.5) n (%)
[8]; baseline to Week 12 (n = 17)
  WHO functional class shift II -> I: 1 (5.9) n (%)
  WHO functional class shift II -> II: 10 (58.8) n (%)
  WHO functional class shift III -> II: 3 (17.6) n (%)
  WHO functional class shift III -> III: 3 (17.6) n (%)
[8]; baseline to Week 52 (n = 16)
  WHO functional class shift II -> I: 2 (12.5) n (%)
  WHO functional class shift II -> II: 9 (56.3) n (%)
  WHO functional class shift III -> II: 3 (18.8) n (%)
  WHO functional class shift III -> III: 2 (12.5) n (%)
[8]; throughout the 52 weeks
  Deterioration of WHO functional class: no patient
[9]; 13 patients receiving a combination of an ERA and a PDE5 inhibitor/sGC stimulator
  Best change from baseline in PVRI at Week 12: −36.7 ± 25.0%
[9]; [14]
  CO: 4.9 ± 1.6 L/min
  Cardiac index: 3.0 ± 0.9 L/min/m^2
  PAWP: 9.4 ± 4.2 mmHg
  PVR: 4.5 ± 1.8 Wood units
  PVRI: 7.4 ± 2.8 Wood units·m^2
  SVR: 17.8 ± 6.5 Wood units
  SVRI: 28.8 ± 9.5 Wood units·m^2
  SvO2: 71.3 ± 5.6%
  mPAP: 30.5 ± 10.1 mmHg
  mRAP: 4.5 ± 3.1 mmHg
[9]; [15]
  CO: 5.0 ± 1.5 L/min
  Cardiac index: 3.0 ± 0.9 L/min/m^2
  PAWP: 8.9 ± 3.9 mmHg
  PVR: 4.4 ± 2.0 Wood units
  PVRI: 7.3 ± 3.1 Wood units·m^2
  SVR: 17.7 ± 6.2 Wood units
  SVRI: 28.7 ± 9.2 Wood units·m^2
  SvO2: 70.0 ± 5.8%
  mPAP: 30.1 ± 10.3 mmHg
  mRAP: 4.8 ± 3.3 mmHg
[9]; [16]
  CO: 5.1 ± 1.7 L/min
  Cardiac index: 3.1 ± 0.9 L/min/m^2
  PAWP: 8.5 ± 4.0 mmHg
  PVR: 4.2 ± 1.9 Wood units
  PVRI: 6.9 ± 2.9 Wood units·m^2
  SVR: 17.5 ± 6.4 Wood units
  SVRI: 28.4 ± 9.4 Wood units·m^2
  SvO2: 71.5 ± 5.5%
  mPAP: 29.8 ± 9.9 mmHg
  mRAP: 4.4 ± 3.0 mmHg
[9]; [17]
  Change from baseline in PVR: −19.6 ± 26.8%
  Change from baseline in PVRI: −19.2 ± 26.8%
  Change from baseline in mPAP: −4.0 ± 6.1 mmHg
[9]; [18]
  CO: 4.6 ± 1.3 L/min
  Cardiac index: 2.8 ± 0.8 L/min/m^2
  PAWP: 8.8 ± 4.1 mmHg
  PVR: 5.7 ± 2.2 Wood units
  PVRI: 9.3 ± 3.1 Wood units·m^2
  SVR: 19.5 ± 6.2 Wood units
  SVRI: 31.7 ± 8.7 Wood units·m^2
  SvO2: 71.2 ± 5.3%
  mPAP: 34.1 ± 9.8 mmHg
  mRAP: 5.0 ± 3.5 mmHg
[9]; one patient who was treatment-naïve
  Best change from baseline in PVRI at Week 12: −54.7%
[9]; post-inhalation best, n = 17
  % Change from baseline to Week 12 in CO: 18.3 ± 20.0 (8.0 to 28.6) %
  % Change from baseline to Week 12 in PAWP: 24.2 ± 60.9 (−7.1 to 55.5) %
  % Change from baseline to Week 12 in PVR: −39.7 ± 25.6 (−52.9 to −26.5) %
  % Change from baseline to Week 12 in PVRI (primary endpoint): −39.4 ± 25.5 (−52.6 to −26.3) %
  % Change from baseline to Week 12 in SVR: −15.3 ± 24.0 (−27.7 to −3.0) %
  % Change from baseline to Week 12 in SVRI: −14.8 ± 24.4 (−27.4 to −2.3) %
  % Change from baseline to Week 12 in SvO2: 2.7 ± 5.8 (−0.3 to 5.7) %
  % Change from baseline to Week 12 in cardiac index: 17.8 ± 20.3 (7.3 to 28.2) %
  % Change from baseline to Week 12 in mPAP: −21.7 ± 19.7 (−31.9 to −11.6) %
  % Change from baseline to Week 12 in mRAP: −0.3 ± 57.0 (−31.9 to 31.2) %
  Change from baseline to Week 12 in PVR: −2.9 ± 2.0 (−4.0 to −1.9) Wood units
  Change from baseline to Week 12 in PVRI: −4.7 ± 3.0 (−6.2 to −3.1) Wood units·m^2
  Change from baseline to Week 12 in SVR: −3.3 ± 4.4 (−5.6 to −1.1) Wood units
  Change from baseline to Week 12 in SVRI: −5.3 ± 7.3 (−9.1 to −1.5) Wood units·m^2
  Change from baseline to Week 12 in mPAP: −8.3 ± 6.8 (−11.8 to −4.8) mmHg
[9]; three patients receiving an ERA
  Best change from baseline in PVRI at Week 12: −46.0 ± 35.1%
[10]; Week 12
  Mean change from baseline in MLWHF global score: −6.6 ± 12.1
[10]; Week 52
  Mean change from baseline in MLWHF global score: −5.8 ± 13.4

## CC(C)N(CCCCOCC(=O)NS(C)(=O)=O)c1cnc(-c2ccccc2)c(-c2ccccc2)n1 [selexipag]
[11]
  Change from baseline in mPAP: −3.1 mmHg

— publication PMC9906001 (Pulmonary Circulation, 2023)
